Legend:
[1] = target: Glutamate receptor 1 (Rattus norvegicus) (UniProt P19490); assay: Activity at rat cloned iGluR1 expressed in human HEK293 cells by calcium imaging assay relative to L-glutamate; format: cell-based; parameters: concentration or dose not given beside the values
Outline: (§1)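 Rat iGluR1–6 subtypes cloned and expressed in HEK cells: iGluR2, iGluR5 and iGluR6 as the Q forms; iGluR1–4 marked with subscript "i". Receptor activation was read by Fluo-4 calcium imaging.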

[2] = target: Glutamate receptor ionotropic, kainate 1 (Rattus norvegicus, UniProt P22756); assay: Activity at rat cloned iGluR5 expressed in human HEK293 cells by calcium imaging assay; format: cell-based
Glutamate receptor 1 = Glutamate receptor 1 (Rattus norvegicus, UniProt P19490); assay: Activity at rat cloned iGluR1 expressed in human HEK293 cells by calcium imaging assay; format: cell-based; outline: as §1
Glutamate receptor 2 = Glutamate receptor 2 (Rattus norvegicus, UniProt P19491); assay: Activity at rat cloned iGluR2 expressed in human HEK293 cells by calcium imaging assay; format: cell-based
[3] = target: Glutamate receptor ionotropic, kainate 2 (Rattus norvegicus, UniProt P42260); assay: Activity at rat cloned iGluR6 expressed in human HEK293 cells by calcium imaging assay; format: cell-based; outline: as §1
Glutamate receptor 3 = Glutamate receptor 3 (Rattus norvegicus, UniProt P19492); assay: Activity at rat cloned iGluR3 expressed in human HEK293 cells by calcium imaging assay; format: cell-based; outline: as §1
[4] = target: Metabotropic glutamate receptor 4 (Rattus norvegicus, UniProt P31423); assay: Activity at rat cloned mGluR4 expressed in CHO cells assessed as effect on cAMP accumulation; format: functional, cell-based
Outline: (§2)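 Second-messenger functional assay on rat mGluR1a (group I), mGluR2 (group II) and mGluR4 (group III) expressed in CHO cells. EC50 in µM with pEC50, reported as mean [pEC50 ± SEM] of at least three independent experiments.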

[5] = target: Glutamate receptor 3 (Rattus norvegicus) (UniProt P19492); assay: Activity at rat cloned iGluR3 expressed in human HEK293 cells by calcium imaging assay relative to L-glutamate; format: cell-based; parameters: concentration or dose not given beside the values; outline: as §1
[6] = Displacement of [3H]AMPA from AMPA receptor in rat cortical membrane; format: cell membranes
Outline: (§3)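 Competition binding on rat cortical membranes prepared by the Ransom and Stec method, using [3H]AMPA (AMPA receptors) or [3H]KA (kainate receptors). IC50 in µM reported as mean [pIC50 ± SEM] of at least three individual experiments.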

[7] = target: Glutamate receptor 4 (Rattus norvegicus) (UniProt P19493); assay: Activity at rat cloned iGluR4 expressed in human HEK293 cells by calcium imaging assay relative to L-glutamate; format: cell-based; parameters: concentration or dose not given beside the values; outline: as §1
[8] = target: Glutamate receptor ionotropic, kainate 1 (Rattus norvegicus) (UniProt P22756); assay: Activity at rat cloned iGluR5 expressed in human HEK293 cells by calcium imaging assay relative to L-glutamate; format: cell-based; parameters: concentration or dose not given beside the values; outline: as §1
[9] = target: Glutamate receptor ionotropic, kainate 2 (Rattus norvegicus) (UniProt P42260); assay: Activity at rat cloned iGluR6 expressed in human HEK293 cells by calcium imaging assay relative to L-glutamate; format: cell-based; parameters: concentration or dose not given beside the values; outline: as §1
[10] = target: Metabotropic glutamate receptor 2 (Rattus norvegicus, UniProt P31421); assay: Activity at rat cloned mGluR2 expressed in CHO cells assessed as effect on cAMP accumulation; format: functional, cell-based; outline: as §2
Glutamate NMDA receptor = assay: Displacement of [3H]CGP-39653 from NMDA receptor in rat cortical membrane; format: cell membranes
Outline: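 NMDA receptor binding on rat cortical membranes prepared by the Ransom and Stec method, with [3H]CGP39653 as radioligand. Ki in µM reported as mean [pKi ± SEM] of at least three individual experiments.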

Glutamate receptor 4 = Glutamate receptor 4 (Rattus norvegicus, UniProt P19493); assay: Activity at rat cloned iGluR4 expressed in human HEK293 cells by calcium imaging assay; format: cell-based; outline: as §1
[11] = target: Glutamate receptor 2 (Rattus norvegicus) (UniProt P19491); assay: Activity at rat cloned iGluR2 expressed in human HEK293 cells by calcium imaging assay relative to L-glutamate; format: cell-based; parameters: concentration or dose not given beside the values; outline: as §1
[12] = Displacement of [3H]KA from kainate receptor in rat cortical membrane; format: cell membranes; outline: as §3
[13] = target: Metabotropic glutamate receptor 1 (Rattus norvegicus, UniProt P23385); assay: Activity at rat cloned mGluR1a expressed in CHO cells assessed as effect on cAMP accumulation; format: functional, cell-based; outline: as §2
Metabotropic glutamate receptor 1, sequence (P23385 whole entry): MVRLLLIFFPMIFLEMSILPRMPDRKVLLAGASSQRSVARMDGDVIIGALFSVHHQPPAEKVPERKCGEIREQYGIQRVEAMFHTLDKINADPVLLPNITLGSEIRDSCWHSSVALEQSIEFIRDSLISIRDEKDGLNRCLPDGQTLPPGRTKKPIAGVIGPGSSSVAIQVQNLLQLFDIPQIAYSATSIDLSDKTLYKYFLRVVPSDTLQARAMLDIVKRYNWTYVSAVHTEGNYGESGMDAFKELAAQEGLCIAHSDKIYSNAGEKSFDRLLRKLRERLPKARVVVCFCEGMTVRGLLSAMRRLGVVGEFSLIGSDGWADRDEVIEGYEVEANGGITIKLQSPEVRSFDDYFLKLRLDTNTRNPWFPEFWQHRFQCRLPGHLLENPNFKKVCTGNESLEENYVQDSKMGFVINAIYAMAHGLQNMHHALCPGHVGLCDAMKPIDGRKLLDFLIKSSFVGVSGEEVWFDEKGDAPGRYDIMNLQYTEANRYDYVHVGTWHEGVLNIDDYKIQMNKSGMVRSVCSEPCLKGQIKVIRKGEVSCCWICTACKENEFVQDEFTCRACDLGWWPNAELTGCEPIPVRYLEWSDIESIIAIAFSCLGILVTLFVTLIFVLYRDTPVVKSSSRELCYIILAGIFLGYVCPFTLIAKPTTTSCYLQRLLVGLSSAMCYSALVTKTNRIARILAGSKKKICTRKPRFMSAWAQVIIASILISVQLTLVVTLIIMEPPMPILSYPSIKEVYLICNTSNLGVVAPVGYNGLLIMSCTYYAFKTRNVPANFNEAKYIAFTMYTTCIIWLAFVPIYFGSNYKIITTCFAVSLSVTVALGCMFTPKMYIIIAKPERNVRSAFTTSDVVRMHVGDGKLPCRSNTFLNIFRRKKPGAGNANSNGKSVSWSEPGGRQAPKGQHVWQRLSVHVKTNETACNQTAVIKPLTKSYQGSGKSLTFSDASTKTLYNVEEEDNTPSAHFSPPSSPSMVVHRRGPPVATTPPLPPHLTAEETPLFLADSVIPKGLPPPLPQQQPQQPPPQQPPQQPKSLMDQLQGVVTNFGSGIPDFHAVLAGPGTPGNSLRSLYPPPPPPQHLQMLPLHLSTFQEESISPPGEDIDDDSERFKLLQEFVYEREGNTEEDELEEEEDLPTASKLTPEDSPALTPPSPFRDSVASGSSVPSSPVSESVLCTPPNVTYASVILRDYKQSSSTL

Glutamate receptor 4, sequence (P19493 whole entry): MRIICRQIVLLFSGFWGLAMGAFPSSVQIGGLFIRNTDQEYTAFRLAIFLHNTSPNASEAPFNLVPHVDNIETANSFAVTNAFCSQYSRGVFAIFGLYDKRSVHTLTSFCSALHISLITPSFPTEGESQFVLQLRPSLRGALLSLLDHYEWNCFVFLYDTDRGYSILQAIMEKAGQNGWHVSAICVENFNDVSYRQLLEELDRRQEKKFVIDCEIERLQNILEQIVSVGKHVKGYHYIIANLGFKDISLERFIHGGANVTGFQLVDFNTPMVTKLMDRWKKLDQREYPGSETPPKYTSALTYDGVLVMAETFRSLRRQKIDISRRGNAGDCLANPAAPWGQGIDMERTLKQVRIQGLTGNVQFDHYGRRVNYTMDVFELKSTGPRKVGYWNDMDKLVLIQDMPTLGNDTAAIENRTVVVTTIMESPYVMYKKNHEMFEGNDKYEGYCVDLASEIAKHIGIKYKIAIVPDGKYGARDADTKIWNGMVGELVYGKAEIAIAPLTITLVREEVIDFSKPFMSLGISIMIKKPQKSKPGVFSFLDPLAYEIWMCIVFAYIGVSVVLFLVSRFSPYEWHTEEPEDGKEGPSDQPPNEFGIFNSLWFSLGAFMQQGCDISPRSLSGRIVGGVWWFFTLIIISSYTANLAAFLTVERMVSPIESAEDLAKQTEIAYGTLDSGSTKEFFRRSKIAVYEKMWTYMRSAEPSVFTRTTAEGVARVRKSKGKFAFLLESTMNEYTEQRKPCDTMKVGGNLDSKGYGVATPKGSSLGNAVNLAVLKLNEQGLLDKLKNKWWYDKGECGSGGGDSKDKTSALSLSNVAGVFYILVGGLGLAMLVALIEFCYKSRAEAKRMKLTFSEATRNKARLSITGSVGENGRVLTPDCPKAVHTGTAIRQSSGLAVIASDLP
Glutamate receptor 4 (Rattus norvegicus), sequence (P19493 whole entry): as above
Glutamate receptor 3 (Rattus norvegicus), sequence (P19492 whole entry): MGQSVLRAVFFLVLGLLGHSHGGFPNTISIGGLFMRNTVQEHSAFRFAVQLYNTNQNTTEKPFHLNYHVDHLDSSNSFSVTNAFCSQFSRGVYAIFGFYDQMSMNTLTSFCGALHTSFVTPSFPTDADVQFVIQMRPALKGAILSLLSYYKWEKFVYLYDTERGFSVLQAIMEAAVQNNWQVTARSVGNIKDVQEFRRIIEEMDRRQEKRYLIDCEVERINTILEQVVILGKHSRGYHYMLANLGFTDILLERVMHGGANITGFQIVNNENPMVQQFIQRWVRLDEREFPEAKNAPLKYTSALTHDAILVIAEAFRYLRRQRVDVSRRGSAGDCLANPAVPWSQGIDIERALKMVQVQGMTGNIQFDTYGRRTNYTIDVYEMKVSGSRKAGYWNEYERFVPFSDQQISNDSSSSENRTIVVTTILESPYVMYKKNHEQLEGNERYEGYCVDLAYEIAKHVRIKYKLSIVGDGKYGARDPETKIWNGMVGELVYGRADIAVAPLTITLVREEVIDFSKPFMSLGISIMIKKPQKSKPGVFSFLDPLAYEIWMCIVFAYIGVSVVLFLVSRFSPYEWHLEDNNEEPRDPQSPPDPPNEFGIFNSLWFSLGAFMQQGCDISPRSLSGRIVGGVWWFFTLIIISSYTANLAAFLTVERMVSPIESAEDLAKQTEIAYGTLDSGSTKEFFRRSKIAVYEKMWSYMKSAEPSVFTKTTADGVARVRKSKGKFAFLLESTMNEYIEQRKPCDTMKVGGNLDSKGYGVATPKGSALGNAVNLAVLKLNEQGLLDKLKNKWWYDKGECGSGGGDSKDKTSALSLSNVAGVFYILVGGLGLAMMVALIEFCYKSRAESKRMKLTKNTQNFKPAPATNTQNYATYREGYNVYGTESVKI
Glutamate receptor 3, sequence (P19492 whole entry): as above
Metabotropic glutamate receptor 2, sequence (P31421 whole entry): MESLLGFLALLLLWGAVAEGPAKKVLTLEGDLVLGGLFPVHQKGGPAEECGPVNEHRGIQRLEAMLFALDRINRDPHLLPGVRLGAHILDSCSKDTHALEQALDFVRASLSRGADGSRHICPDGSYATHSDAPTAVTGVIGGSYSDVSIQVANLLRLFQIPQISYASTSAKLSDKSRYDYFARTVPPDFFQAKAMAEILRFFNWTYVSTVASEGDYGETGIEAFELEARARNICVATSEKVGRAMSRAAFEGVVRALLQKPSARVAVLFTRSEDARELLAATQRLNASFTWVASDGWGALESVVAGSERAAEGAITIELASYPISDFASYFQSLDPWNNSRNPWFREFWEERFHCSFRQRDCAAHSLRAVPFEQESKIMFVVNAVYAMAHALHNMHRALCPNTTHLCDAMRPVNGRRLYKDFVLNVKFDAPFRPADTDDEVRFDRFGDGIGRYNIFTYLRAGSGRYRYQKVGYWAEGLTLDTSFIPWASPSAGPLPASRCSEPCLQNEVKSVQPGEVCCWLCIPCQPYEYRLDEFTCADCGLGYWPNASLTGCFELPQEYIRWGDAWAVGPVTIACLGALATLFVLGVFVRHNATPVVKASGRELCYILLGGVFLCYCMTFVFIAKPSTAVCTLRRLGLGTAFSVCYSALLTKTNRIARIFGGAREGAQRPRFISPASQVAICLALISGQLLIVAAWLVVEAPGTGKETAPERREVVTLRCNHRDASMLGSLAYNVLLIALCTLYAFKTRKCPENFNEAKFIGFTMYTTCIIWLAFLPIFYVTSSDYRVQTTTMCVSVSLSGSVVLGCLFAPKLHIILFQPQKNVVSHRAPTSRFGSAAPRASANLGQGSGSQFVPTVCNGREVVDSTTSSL
Glutamate receptor ionotropic, kainate 1, sequence (P22756 whole entry): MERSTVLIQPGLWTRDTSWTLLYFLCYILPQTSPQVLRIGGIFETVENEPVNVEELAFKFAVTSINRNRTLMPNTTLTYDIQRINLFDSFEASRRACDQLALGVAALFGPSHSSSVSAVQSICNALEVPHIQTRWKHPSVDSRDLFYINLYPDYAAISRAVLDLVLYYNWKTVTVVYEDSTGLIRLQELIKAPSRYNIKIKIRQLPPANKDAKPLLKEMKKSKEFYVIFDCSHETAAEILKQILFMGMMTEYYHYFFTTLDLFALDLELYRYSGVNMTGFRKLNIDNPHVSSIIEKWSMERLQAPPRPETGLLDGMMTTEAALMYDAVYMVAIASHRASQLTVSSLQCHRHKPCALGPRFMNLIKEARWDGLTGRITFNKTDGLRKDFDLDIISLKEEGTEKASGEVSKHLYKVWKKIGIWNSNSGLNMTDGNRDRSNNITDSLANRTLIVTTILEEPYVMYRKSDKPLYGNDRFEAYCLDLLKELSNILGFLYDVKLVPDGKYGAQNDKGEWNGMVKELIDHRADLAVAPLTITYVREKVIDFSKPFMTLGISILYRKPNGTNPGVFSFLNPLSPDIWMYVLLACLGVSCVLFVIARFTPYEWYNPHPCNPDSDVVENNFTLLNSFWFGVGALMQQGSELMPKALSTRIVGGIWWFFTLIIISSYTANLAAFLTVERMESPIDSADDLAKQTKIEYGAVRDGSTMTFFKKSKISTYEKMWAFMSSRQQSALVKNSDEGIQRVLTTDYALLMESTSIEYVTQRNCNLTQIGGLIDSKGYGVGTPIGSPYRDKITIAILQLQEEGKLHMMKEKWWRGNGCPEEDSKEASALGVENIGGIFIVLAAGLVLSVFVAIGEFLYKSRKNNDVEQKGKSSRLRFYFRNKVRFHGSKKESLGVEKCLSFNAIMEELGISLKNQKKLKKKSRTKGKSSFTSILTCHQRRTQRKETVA
Glutamate receptor ionotropic, kainate 1 (Rattus norvegicus), sequence (P22756 whole entry): as above

Structure (SMILES)	Activity [1] [%]	EC50 [2] [µM]	EC50 (Glutamate receptor 1) [µM]	EC50 (Glutamate receptor 2) [µM]	EC50 [3] [µM]	EC50 (Glutamate receptor 3; read-out: EC50) [µM]	EC50 [4] [µM]	Activity [5] [%]	IC50 [6] [µM]	Log IC50 [6]	Activity [7] [%]	Activity [8] [%]	Activity [9] [%]	EC50 [10] [µM]	Ki (Glutamate NMDA receptor) [µM]	EC50 (Glutamate receptor 4) [µM]	Activity [11] [%]	IC50 [12] [µM]	Log IC50 [12]	EC50 ([13]; read-out: EC50) [µM]	also measured
N[C@@H](C(=O)O)[C@@H]1CC(O)=NO1	13	> 1000	> 1000	> 1000	> 1000	> 1000	> 1000	10	12	-4.92	7	8	15	> 1000	75	> 1000	14	11	-4.95	> 1000	
NC(C(=O)O)C1CC(O)=NO1 (racemic; form 1) [TRICHOLOMIC ACID]							> 1000		1.1	-5.86				> 1000				0.76	-6.14	790	IC50 (Glutamate NMDA receptor): 1.5 µM
N[C@H](C(=O)O)[C@@H]1CC(O)=NO1	90	280	120	480	82	170	> 1000	88	0.95	-6.02	91	91	91	> 1000	41	30	74	0.29	-6.55	610	EC50 (Glutamate receptor 3; read-out: Log EC50 (converted)): 155 µM
N[C@H](C(=O)O)[C@H]1CC(O)=NO1	35	> 1000	> 1000	> 1000	> 1000	> 1000	> 1000	23	> 100		90	12	11	84	95	> 1000	20	36	-4.45	82	Log Ki (Glutamate NMDA receptor): -4.03
NC(C(=O)O)C1CC(O)=NO1 (racemic; form 2) [TRICHOLOMIC ACID]									19	-4.73				100				6	-5.22	110	IC50 (Glutamate NMDA receptor): 73 µM; EC50 ([13]; read-out: Log EC50 (converted)): 79.4 µM
N[C@H](C(=O)O)c1cc(O)no1 [IBOTENIC ACID]	6							1	> 100		32	8	96				2	22	-4.66		
N[C@H](C(=O)O)c1cc(=O)[nH]o1 [IBOTENIC ACID]		> 1000	> 1000	> 1000	> 1000	> 1000	> 1000									> 1000				43	
N[C@@H](C(=O)O)[C@H]1CC(O)=NO1	15	> 1000	> 1000	> 1000	> 1000	> 1000	> 1000	10	> 100		9	10	11	> 1000	0.67	> 1000	13	> 100		> 1000	Log Ki (Glutamate NMDA receptor): -6.19

From ChEMBL document CHEMBL1142433, “Synthesis and pharmacological characterization at glutamate receptors of the four enantiopure isomers of tricholomic acid” (J Med Chem, 2008)
